DSG3 Ab inh: human desmoglein-3 autoantibody binding inhibition; P32926; DSG3-coupled beads, scFv-anti-DSG3-GFP binding, flow cytometry; hits give low values; binding (percent of control), % at 10 µM; actives 0.48% (n = 310,000);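 active means binding more than 3 SD below its plate's average and above zero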;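 further: hits lower antibody fragment binding to DSG3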
Mcl1 Bid PPI: disrupts binding of human Mcl-1 to Bid peptide; actives 0.97% (n = 220,000); TR-FRET Mcl-1/Bid-Dy647 peptide binding, 1536-well; AID 1021; Q07820; inhibition, % at 21.7 µM;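 active means compounds that cut the binding signal by more than half at the single screening dose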;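 further: His-tagged Mcl-1 with europium anti-His antibody binding Bid BH3 peptide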
Target sequence (Q07820 whole entry, looked up): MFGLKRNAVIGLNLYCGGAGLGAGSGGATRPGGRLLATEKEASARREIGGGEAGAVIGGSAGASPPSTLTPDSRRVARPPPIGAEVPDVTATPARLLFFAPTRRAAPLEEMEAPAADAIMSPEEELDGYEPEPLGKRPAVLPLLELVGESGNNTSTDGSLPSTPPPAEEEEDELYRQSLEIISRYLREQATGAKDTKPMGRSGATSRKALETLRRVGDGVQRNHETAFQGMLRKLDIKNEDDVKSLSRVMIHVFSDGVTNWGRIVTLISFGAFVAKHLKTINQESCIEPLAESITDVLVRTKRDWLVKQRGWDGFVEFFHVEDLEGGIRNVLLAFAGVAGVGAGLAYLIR
MCL1-BIM inh: inhibitors of human MCL1 binding to BIM-BH3 peptide; GST-MCL1 / FITC-Bim-BH3 fluorescence polarization; inhibition, % at 10.9 µM; actives 0.68% (n = 320,000); AID 2057;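 active means inhibition above the mean inhibition of all tested compounds plus 3 SD, set per campaign, cut at about 40% in these data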;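 further: higher means more loss of mP so more displacement of Bim peptide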
T cell HTS: T cell immune modulation candidate; 2C CD8+ T cell-vesicle binding, flow cytometry; hits give low values; response (vesicle binding), % at 7 µM; actives 0.068% (n = 330,000); AID 2052;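 active means response, share of CD8 T cells binding vesicles, and their 90th percentile fluorescence all below set limits, cut at about 80% in these data, passing the limit was not always enough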;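 further: values below 100% mean blocked vesicle binding to the CD8+ T cells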
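incubation = binding step 1.5 h, 37 °C, antibody labelling 20 min, ice | test system = 2C mouse CD8+ T cells | read-out basis = percent CD8+ FL2 mean versus row control | controls = Peptide-free naked vesicles (low) and QL9 vesicles with 0.7% DMSO vehicle (high) | detection = flow cytometry of vesicle-bound cells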
Mcl1-Noxa inh: Mcl-1/Noxa interaction inhibition; Q07820; TR-FRET Mcl-1/Noxa peptide binding, 2 h; inhibition, % at 21.7 µM; actives 1.5% (n = 220,000); AID 1022;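 active means compounds that cut the protein-peptide binding signal by more than 50% relative to plate controls in a single-dose test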;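 further: His-tagged Mcl-1 with rhodamine Noxa BH3 peptide and terbium anti-His antibody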
Mcl-1 Bim block: disrupts Bim peptide binding to human Mcl-1 | Q07820 | Bead-based flow cytometry, Bim peptide-Mcl-1 binding | inhibition, % at 10 µM | actives 0.1% (n = 190,000); in the data active means inhibition above about 40%
Hits are given with their value; – = inactive; · = not tested or not shown. Shown are actives, neighbours in structure and some others; about 2.3% of the full set was active somewhere.

SMILES	DSG3 Ab inh	Mcl1 Bid PPI	MCL1-BIM inh	T cell HTS	Mcl1-Noxa inh	Mcl-1 Bim block
COCC(=O)Nc1ncc(S(=O)(=O)c2ccc([N+](=O)[O-])cc2)s1	–	68	–	–	–	–
Cc1csc(CCc2nc(C)cs2)n1	–	100.5	–	–	–	–
Cc1cnc(C(=O)Nc2ccc(C(=O)N3CCCCC3)cc2)cn1	–	–	–	–	56.4	–
c1ccc(COc2ccc(OCCCn3cncn3)cc2)cc1	–	–	–	–	–	–
CC(=O)Nc1cccc(-c2csc(Nc3ncccn3)n2)c1	·	–	·	·	–	–
Cc1ccc2c(c1)c(N=Nc1ccc([N+](=O)[O-])cc1)c(O)n2C	–	·	–	–	·	·
OC1(c2cccnc2)CCN(Cc2nnnn2C2CCCCC2)CC1	–	51.5	–	–	–	–
CC(=O)Nc1ccc(S(=O)(=O)c2ccnc3cc(Cl)ccc23)cc1	–	·	·	·	·	·
CCn1c(SCC(=O)Nc2ccc(C(C)=O)cc2)nc2nc3c(cc2c1=O)COC(C)(C)C3	95	–	–	–	–	·
CC(O)C(NS(=O)(=O)c1ccc(Cl)cc1)C(=O)OCCOc1ccc(F)cc1 (centres undefined)	–	·	·	·	·	·
COc1cc(CN(C)c2ncnc3sccc23)ccc1OC(F)F	35	·	–	–	·	·
CC(=O)c1cccc(S(=O)(=O)N2CCC(C(=O)O)CC2)c1	–	–	–	–	–	–
CC(C)C[C@@]12C(=O)N(c3cccc(Br)c3)C(=O)N1[C@H](c1ccc(F)cc1)[C@@H]1C(=O)N(C3CCCCC3)C(=O)[C@@H]12	–	·	–	–	·	·
COc1ccc2oc(-c3ccc(NC(=O)c4ccc(N5CCOCC5)c([N+](=O)[O-])c4)cc3)nc2c1	–	–	–	–	55	–
c1ccc(CSc2nnc3c(n2)OC(c2ccco2)Nc2ccccc2-3)cc1 (centres undefined)	61	–	–	–	–	–
Cc1ccc2nc(-c3ccc(NC(=O)COC(=O)c4ccc(=O)[nH]c4)cc3)sc2c1	–	–	–	–	63	–
CC(C)(C)C1CCC(C(=O)OCC(=O)Nc2ccc3[nH]c(=O)[nH]c3c2)CC1 (centres undefined)	–	–	–	–	58.7	–
Cn1cc(CN2CCCC(CO)(Cc3cccc(Cl)c3)C2)cn1 (centres undefined)	–	–	–	–	67.9	–
COc1ccc(-c2cc(CNS(=O)(=O)c3ccc(NC(C)=O)cc3)on2)cc1	·	·	–	0.0	·	·
Cc1ccc(C)c(S(=O)(=O)C(C#N)c2nc3ccccc3nc2N2CCOCC2)c1 (centres undefined)	–	–	–	–	–	–
O=C(COC(=O)Cn1cnc2ccccc21)Nc1ccc2c(c1)C(=O)c1ccccc1C2=O	–	65	–	–	84	–
CN(Cc1cccs1)C(=O)c1ccc(Cl)c(S(=O)(=O)N2CCCCCC2)c1	–	·	·	–	·	·
CC(C)Oc1ccc(C(=O)N2CCN(C(=O)c3ccco3)CC2)cc1	–	·	–	–	·	·
Cc1ccc2oc(=O)c3cnn(CC(=O)NC4CCC(C)CC4)c3c2c1 (centres undefined)	–	–	–	–	–	–
Cc1ccccc1NC(=O)c1c(Cl)nc(C)c(Cl)c1C	–	–	–	–	–	–
SMILES	DSG3 Ab inh	Mcl1 Bid PPI	MCL1-BIM inh	T cell HTS	Mcl1-Noxa inh	Mcl-1 Bim block
O=C(N/N=C/C=C/c1ccc([N+](=O)[O-])cc1)c1cccs1	–	76	–	–	62	–
CC(=O)c1c(O)c2ccccc2n(C)c1=O	–	–	–	–	51	–
COc1ccc(OC)c(Nc2ncnc3sccc23)c1	–	·	–	–	·	·
COc1cccc(NC(=O)COC(=O)c2ccccc2C(=O)N2CCN(c3ccccc3)CC2)c1	–	–	50	–	–	–
Cc1ccc2c(=O)n3c(nc2c1)C(Cc1ccccc1)NC(=O)c1cc(Cl)ccc1-3 (centres undefined)	·	·	·	0.0	·	·
O=C(CCc1nnc2n(CCc3ccccc3)c(=O)c3ccccc3n12)NCCCN1CCCCC1	–	·	–	–	·	·
O=C(Nc1ccccc1N1CCOCC1)c1cccs1	–	–	–	–	–	82
Cc1ccc(S(=O)(=O)N(C(=O)c2ccncc2)c2ccc(OC(=O)c3ccncc3)c3ccccc23)cc1	–	–	–	–	59	–
CCN(CC)c1ccc(NC(=O)c2c(C)noc2C)cc1	–	·	–	–	·	·
COc1ccccc1N1C(=N)S/C(=C\c2ccc(-c3ccccc3C(=O)O)o2)C1=O	–	–	–	–	53	–
CC1CCc2c(sc(NC(=O)c3ccco3)c2C(=O)O)C1 (centres undefined)	–	·	–	–	·	·
N#Cc1cnc(=S)n(-c2cc(C(F)(F)F)cc(C(F)(F)F)c2)c1N	–	·	·	·	·	·
O=C(/C=C/c1ccco1)NCC1OCCc2ccccc21 (centres undefined)	·	–	–	–	62.0	·
CC1(C)Cc2c(sc(N)c2C#N)C(C)(C)N1	–	–	–	–	–	–
CCOC(=O)c1c[nH]c2c(Cl)c(Cl)ccc2c1=O	86	–	–	–	–	–
Cn1c(O)c(N=NC(=O)CNC(=O)c2ccccc2)c2ccccc21	-36	·	–	–	·	·
CCOC(=O)N1CCN(c2c(NCCCN(CC)CC)c(=O)c2=O)CC1	–	–	–	–	–	–
COc1ccc(OCC(=O)NNC(=S)NC(=O)C2CCCCC2)cc1	·	·	–	–	·	·
COCCN(CC(=O)Nc1cccc(C)c1)S(=O)(=O)c1ccc(S(=O)(=O)N2CCCC2)cc1	-25	–	–	–	–	–
CCN1/C(=C/c2cc[n+](C)cc2)C=Cc2cc(C)ccc21	–	–	–	–	56	–
Cc1ccc(O)c(N)c1	–	·	–	–	·	·
Cc1cc(C)n2nc(C(=O)Nc3ccc4c(c3)OCO4)nc2n1	–	–	–	–	54	–
O=C(CCC(=O)c1ccccc1)Nc1ccc(C(=O)O)cc1	–	·	·	–	·	·
CCc1cc(C(c2ccc(F)cc2)N2CCOCC2)c(NC(=O)c2ccccc2)s1 (centres undefined)	–	68	–	–	–	–
O=C(c1cccc(Cl)c1)N1CCCC(C(=O)N2CCN(c3ccccc3)CC2)C1 (centres undefined)	–	·	–	–	·	·
SMILES	DSG3 Ab inh	Mcl1 Bid PPI	MCL1-BIM inh	T cell HTS	Mcl1-Noxa inh	Mcl-1 Bim block
CC(C)(C)OC(=O)CC[C@@H](C(=O)N1CCN(C(=O)OC(C)(C)C)CC1)n1cc(C(Cc2ccc(O)cc2)NC(=O)OC(C)(C)C)nn1 (some centres undefined)	–	–	–	–	–	–
C/C(=N\NC(=S)NC1CCCCC1)c1ccccc1	83	–	–	–	–	–
Cn1c(=O)c2c(nc(NCCOc3ccc(F)cc3)n2C)n(C)c1=O	91	–	–	–	–	–
CCOC(=O)C1CCCN(C(=O)Cn2sc3nc(C)cc(C)c3c2=O)C1 (centres undefined)	–	–	–	–	57	–
C=CCOC(=O)/C(=C/c1ccco1)NC(=O)/C=C/c1ccccc1	·	89	–	–	–	·
COc1ccc(C(=O)OCC(=O)N2c3ccccc3CC2C)cc1S(=O)(=O)N1CCOCC1 (centres undefined)	–	·	·	·	·	·
Cc1cc(=O)oc2cc(OCC(=O)OCC(=O)Nc3ccccc3Br)ccc12	70.7	–	–	–	–	·

Assay outcomes from PubChem.
